Source: PubChem (Broad Institute)
In the library only some 2.9% were active in any assay of this set; here they are far more common.
DENV2 CPE rescue – protects cells from dengue virus 2 cytopathic effect | DENV2-infected cells, cytopathic effect rescue, plate reader | CPE inhibition, % at 9.99 µM | 350,000 tested, 1.7% active; in the data active means CPE inhibition above about 20%, passing the limit was not always enough; tested in BHK-21 cells;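 further: 0% = median of neutral control wells and 100% = median of positive control wells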
C2C12 statin – suppressors of simvastatin-induced myotoxicity in C2C12 myotubes; 330,000 tested, 0.78% active; ATP luminescence, 48 h; scaled: DMSO 0, geranylgeraniol control 100; rescue of ATP level, % at 7.49 µM; AID 602340;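 active means mean ATP rescue above about 67%, or every replicate alone reaching that limit, limit read from the data, passing the limit was not always enough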;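 further: myotubes were challenged with 10 µM simvastatin during compound exposure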
SIRT5 block – blocks human SIRT5 desuccinylation of peptide; Q9NXA8; Purified SirT5, succinyl-peptide AMC, trypsin-coupled fluorescence; inhibition, % at 15 µM; 330,000 tested, 1.1% active; in the data active means inhibition above about 15%
Target sequence (Q9NXA8 whole entry, looked up): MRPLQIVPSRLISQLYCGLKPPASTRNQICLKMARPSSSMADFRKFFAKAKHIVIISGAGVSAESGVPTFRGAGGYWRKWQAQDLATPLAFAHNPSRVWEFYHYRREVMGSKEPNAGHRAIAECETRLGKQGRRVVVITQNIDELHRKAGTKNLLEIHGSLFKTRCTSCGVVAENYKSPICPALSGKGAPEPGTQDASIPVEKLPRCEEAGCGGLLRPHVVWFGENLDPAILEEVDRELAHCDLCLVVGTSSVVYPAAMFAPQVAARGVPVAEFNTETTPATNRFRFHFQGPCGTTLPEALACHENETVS
S100A4 MyoIIA – blocks human S100A4 binding to myosin IIA peptide; 360,000 tested, 0.14% active; AID 652163; P26447; inhibition, % at 10.7 µM; S100A4/TAMRA-MyoIIA peptide fluorescence polarization;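 active means mean inhibition of at least 70% across replicates, with every replicate also reaching that level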
Target sequence (P26447 whole entry, looked up): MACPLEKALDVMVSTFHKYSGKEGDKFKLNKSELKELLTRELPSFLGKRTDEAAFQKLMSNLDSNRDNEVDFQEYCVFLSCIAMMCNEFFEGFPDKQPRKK
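Material: human S100A4 monomer with TAMRA-labelled myosin IIA peptide; buffer or medium: HEPES pH 7.2 with CaCl2, KCl, NaCl, DTT, Triton; compound dosing: one concentration per compound; schedule: 5 min incubation before reading; benchmarks: neutral control DMSO, positive control TFP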
PGC1a acetyl inh – modulators of PGC1a acetylation; U2OS PGC1a acetylation, AlphaScreen anti-acetyl-lysine; with virally co-expressed GCN5 acetyltransferase; inhibition, % at 15.6 µM; 350,000 tested, 0.17% active; AID 651687;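 active means every replicate shows inhibition of at least 40%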;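 further: 0% = neutral control wells and 100% = positive control wells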
Active calls of the source: *.

How did Cc1noc(C)c1S(=O)(=O)Nc1ccc2c(c1)C(=O)N([C@@H](C)CO)C[C@@H](C)[C@H](CN(C)Cc1ccc3c(c1)OCO3)OCCCC[C@H](C)O2 do in these assays?
DENV2 CPE rescue: 4.9; SIRT5 block: 5.3; S100A4 MyoIIA: 0.0; PGC1a acetyl inh: 1.0

Results for Cc1noc(C)c1S(=O)(=O)N(C)C[C@@H]1OCCCC[C@@H](C)Oc2ccc(NS(=O)(=O)c3ccccc3)cc2C(=O)N([C@@H](C)CO)C[C@@H]1C ?
DENV2 CPE rescue: 6.4; S100A4 MyoIIA: 23.0; PGC1a acetyl inh: -14.3

What do the screens show for `COc1ccc(NC(=O)CCSc2nnnn2C)cc1`?
DENV2 CPE rescue: -8.3; C2C12 statin: 6.5; SIRT5 block: 17.8*; S100A4 MyoIIA: -0.7; PGC1a acetyl inh: -1.2

Results for CSCCC(NC(=O)COc1ccccc1)C(=O)OCCOc1ccc(C)cc1 (centres undefined) ?
DENV2 CPE rescue: 26.7*; C2C12 statin: -19.3; SIRT5 block: 1.2; S100A4 MyoIIA: -0.8; PGC1a acetyl inh: -0.4

Results for COc1ccc(NC(=O)N(C)C[C@@H]2Oc3ccc(NS(=O)(=O)c4ccc(OC)cc4)cc3C(=O)N([C@@H](C)CO)C[C@@H]2C)cc1 ?
DENV2 CPE rescue: -6.8; C2C12 statin: 9.2; SIRT5 block: -1.8; S100A4 MyoIIA: 2.9; PGC1a acetyl inh: 2.6

How did C[C@@H]1CCCCO[C@@H](CN(C)Cc2ccc(C(F)(F)F)cc2)[C@H](C)CN([C@@H](C)CO)C(=O)c2cc(NS(=O)(=O)c3ccc(Cl)cc3)ccc2O1 do in these assays?
DENV2 CPE rescue: -1.5; SIRT5 block: 17.8*; S100A4 MyoIIA: 3.9; PGC1a acetyl inh: 8.3

How did O=C(N[C@@H]1CC[C@H](CCNC(=O)C2CCCCC2)O[C@@H]1CO)c1ccccn1 do in these assays?
DENV2 CPE rescue: 148.8*; C2C12 statin: -10.9; SIRT5 block: 1.3; S100A4 MyoIIA: 0.9; PGC1a acetyl inh: -1.2

How did COC(=O)C1=C(C)N(Cc2cccc(C(F)(F)F)c2)C(=NCc2ccc(OC)cc2)NC1c1ccccc1C(F)(F)F (centres undefined) do in these assays?
DENV2 CPE rescue: -14.3; SIRT5 block: 15.5*; S100A4 MyoIIA: -6.1

What do the screens show for `CCC(=O)N1CC2(C1)[C@@H](c1ccccc1)[C@@H](CO)N2CC1CCOCC1`?
DENV2 CPE rescue: -4.5; SIRT5 block: -0.5; S100A4 MyoIIA: 59.9; PGC1a acetyl inh: 5.1

Results for Cc1cc(S(=O)(=O)NC(=O)[C@H]2O[C@@H](n3ccc(=O)[nH]c3=O)[C@H](O)[C@@H]2O)ccc1Br ?
DENV2 CPE rescue: 20.1*; SIRT5 block: -2.3; S100A4 MyoIIA: -9.5

What do the screens show for `COc1ccc(S(=O)(=O)N(C)C[C@@H]2Oc3ccc(NC(=O)Nc4ccc5c(c4)OCO5)cc3CC(=O)N([C@H](C)CO)C[C@H]2C)cc1`?
DENV2 CPE rescue: -7.6; C2C12 statin: 1.9; SIRT5 block: 7.2; S100A4 MyoIIA: -30.0; PGC1a acetyl inh: -2.1

What do the screens show for `O=S(=O)(c1ccccc1)c1nc(-c2ccco2)oc1N1CCCCCC1`?
C2C12 statin: 105.1*

What do the screens show for `CO[C@H]1CN(C)C(=O)c2cc(NC(=O)c3cccc(Oc4ccccc4)c3)ccc2OC[C@H](C)NC[C@H]1C`?
C2C12 statin: -39.5; PGC1a acetyl inh: -17.3

How did CCCN1[C@@H]2c3ccc(C4=CCCC4)c(=O)n3C[C@@H]2[C@@H](CO)[C@@H]1C(=O)OC do in these assays?
DENV2 CPE rescue: -4.6; C2C12 statin: 2.0; SIRT5 block: 11.4; S100A4 MyoIIA: -7.3; PGC1a acetyl inh: -19.7

How did COc1ccc(S(=O)(=O)Nc2ccc3c(c2)C(=O)N([C@H](C)CO)C[C@H](C)[C@H](CN(C)Cc2ccncc2)OCCCC[C@@H](C)O3)cc1 do in these assays?
DENV2 CPE rescue: 21.7*; SIRT5 block: 0.2; S100A4 MyoIIA: -36.5; PGC1a acetyl inh: 10.5

Results for C[C@@H]1CCCCO[C@@H](CN(C)S(=O)(=O)c2ccccc2)[C@H](C)CN([C@@H](C)CO)C(=O)c2cc(NC(=O)CCCN(C)C)ccc2O1 ?
DENV2 CPE rescue: 25.6*; SIRT5 block: -3.8; S100A4 MyoIIA: 1.8; PGC1a acetyl inh: 10.7

What do the screens show for `COC(=O)C1=C(C)N(Cc2ccc(F)cc2)C(=S)NC1c1cccc(F)c1` (centres undefined)?
DENV2 CPE rescue: 5.8; SIRT5 block: 0.9; S100A4 MyoIIA: -2.0

Results for C[C@@H]1CCCCO[C@H](CN(C)Cc2ccc(C(F)(F)F)cc2)[C@@H](C)CN([C@H](C)CO)C(=O)c2cc(NS(=O)(=O)c3ccc(Cl)cc3)ccc2O1 ?
DENV2 CPE rescue: -2.7; SIRT5 block: -0.7; S100A4 MyoIIA: -26.6; PGC1a acetyl inh: 5.4

What do the screens show for `CO[C@@H]1CC[C@@H]2CCN(C)C(=O)[C@@H](C)[C@H](OC)CN(C)C(=O)c3cc(C#N)ccc3OC[C@@H]1O2`?
DENV2 CPE rescue: -0.5; C2C12 statin: 7.4; SIRT5 block: 18.5*; S100A4 MyoIIA: 12.4; PGC1a acetyl inh: 0.1

Results for C[C@@H]1CN([C@@H](C)CO)C(=O)c2cccc(NC(=O)c3ccncc3)c2O[C@H]1CN(C)Cc1ccccc1 ?
DENV2 CPE rescue: -5.9; C2C12 statin: -8.0; SIRT5 block: 23.4*; S100A4 MyoIIA: -10.7; PGC1a acetyl inh: -5.1

How did COCC(=O)N(C)[C@H]1C[C@H]2c3cc(-c4ccccc4)ccc3CCN2C(=O)[C@H]1[C@H](C)O do in these assays?
DENV2 CPE rescue: -5.0; C2C12 statin: -0.4; SIRT5 block: -3.6; S100A4 MyoIIA: -1.2; PGC1a acetyl inh: -4.9

What do the screens show for `COc1ccc(-c2ccccc2)cc1NC(=O)[C@@H]1O[C@H](CO)[C@H](O)[C@H](O)[C@H]1O`?
DENV2 CPE rescue: 32.0*; C2C12 statin: 4.9; S100A4 MyoIIA: -3.4; PGC1a acetyl inh: 9.1

How did CN(C)CC(=O)Nc1ccc2c(c1)[C@@H]1C[C@@H](CC(=O)NCC3CC3)O[C@@H](CO)[C@@H]1O2 do in these assays?
DENV2 CPE rescue: -9.2; C2C12 statin: 8.2; SIRT5 block: 13.0; S100A4 MyoIIA: -1.3; PGC1a acetyl inh: 4.8

How did C[C@@H]1CN([C@@H](C)CO)C(=O)c2cccc(NC(=O)C3CC3)c2O[C@@H]1CN(C)S(C)(=O)=O do in these assays?
DENV2 CPE rescue: 4.6; C2C12 statin: -9.9; SIRT5 block: -1.0; S100A4 MyoIIA: 123.6*; PGC1a acetyl inh: 3.4

Results for COc1ccc(CN(C)C[C@H]2OCCCC[C@@H](C)Oc3ccc(NC(=O)Nc4ccccc4)cc3C(=O)N([C@@H](C)CO)C[C@H]2C)cc1 ?
DENV2 CPE rescue: -7.1; PGC1a acetyl inh: 3.9

Results for COc1cccc(NC(=O)CN(C)C(=O)CC2CCCC2)c1 ?
DENV2 CPE rescue: -8.9; C2C12 statin: 14.1; SIRT5 block: -4.8; S100A4 MyoIIA: 2.6; PGC1a acetyl inh: -6.6

How did CCOC(=O)c1c(N)c(C#N)c2n1CCCC2 do in these assays?
C2C12 statin: 112.8*; PGC1a acetyl inh: -5.9

What do the screens show for `COc1cccc(C(C(=O)NC(C)(C)C)N(C(=O)CCC(=O)Nc2cc(C)on2)C(C)(C)C)c1OC` (centres undefined)?
C2C12 statin: 66.6*; PGC1a acetyl inh: -18.6

How did C[C@@H]1CN([C@@H](C)CO)S(=O)(=O)c2ccc(C#CC3CCCCC3)cc2O[C@@H]1CN(C)C do in these assays?
DENV2 CPE rescue: inconclusive; C2C12 statin: 6.2; SIRT5 block: -2.8; S100A4 MyoIIA: 17.1; PGC1a acetyl inh: -18.2
